An excerpt weighted towards active compounds, which were near 3.9% of everything screened.
HEK293 NFkB inh – inhibitors of the PMA/ionomycin-induced NF-kB reporter in HEK293 cells. HEK-293 NF-kB luciferase reporter, luminescence. inhibition, % at 3 µM. 62,000 tested, 0.21% active;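 active = inhibition above the mean of all tested compounds plus 3 SD, cut at about 40% in these data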;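 note: 0% = stimulated DMSO wells and 100% = 10 µM reference inhibitor 5653914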
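Material: HEK-293 cells with stable firefly luciferase reporter driven by four HIV NF-kB elements / Also added: PMA plus ionomycin mix as NF-kB-activating stimulus / Compound dosing: 3 µM once, 0.30% DMSO / Times: 1 h pretreatment, 16 h stimulation, 37 °C / Signal: luminescence / Evaluation: per-plate % inhibition versus controls / Benchmarks: DMSO and 10 µM reference inhibitor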
Jurkat tox 60K – cytotoxicity toward Jurkat cells; Jurkat E6.1 viability, ATP luminescence, 48 h; inhibition, % at 4 µM; 56,000 tested, 1.2% active;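 active = inhibition above the mean inhibition of all tested compounds plus 3 SD, cut at about 28% in these data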
RORA act – activates the human nuclear receptor RORA | CHO-K1 Gal4-RORA LBD luciferase reporter, luminescence; percent increase over mock-subtracted basal signal | P35398 | activation, % at 10 µM | 65,000 tested, 1.5% active;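 active = activation above the mean of all tested compounds plus 3 SD, cut at about 49% in these data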;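 note: 0% = DMSO-treated RORA cells and 100% = added signal equal to DMSO minus mock-transfected cells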
SF1 activator – activators of human nuclear receptor SF-1; activation, % at 10 µM; 65,000 tested, 1.9% active; CHO-K1 Gal4-SF-1 LBD luciferase reporter; % increase over DMSO SF-1-specific signal; AID 522; Q13285;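 active = activation above the mean activation of all tested compounds plus 3 SD, cut at about 50% in these data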
Target sequence (Q13285 whole entry, looked up, the tested form may be a part): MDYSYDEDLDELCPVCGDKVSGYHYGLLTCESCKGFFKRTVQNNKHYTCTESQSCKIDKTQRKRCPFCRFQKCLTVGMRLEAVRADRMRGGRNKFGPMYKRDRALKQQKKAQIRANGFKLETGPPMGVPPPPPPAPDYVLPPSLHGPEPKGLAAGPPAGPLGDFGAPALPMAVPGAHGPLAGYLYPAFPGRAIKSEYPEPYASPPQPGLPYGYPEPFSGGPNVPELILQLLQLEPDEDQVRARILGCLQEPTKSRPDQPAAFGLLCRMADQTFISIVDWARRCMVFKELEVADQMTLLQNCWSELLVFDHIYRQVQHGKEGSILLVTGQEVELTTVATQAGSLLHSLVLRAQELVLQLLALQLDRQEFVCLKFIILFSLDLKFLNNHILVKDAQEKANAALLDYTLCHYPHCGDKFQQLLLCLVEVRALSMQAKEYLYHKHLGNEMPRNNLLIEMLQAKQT
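Test system: CHO-K1 cells with Gal4–hSF-1 LBD chimera plus Gal4-driven luciferase; Input: 4,000 cells/well; Compound: 10 µM only; Times: 20 h compound treatment, 37 °C; Measured by: steady-glow luciferase luminescence, read after 15 min reagent incubation; Measure: percent activation versus DMSO; Control set: DMSO and mock-transfected background; Replicates: one test per compound.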
The depositor's hits bear a star.

What do the screens show for `O=C1C(=O)N(CCCn2ccnc2)C(c2cccnc2)/C1=C(/O)c1ccc(Cl)cc1` (stereo unspecified)?
HEK293 NFkB inh: 12; Jurkat tox 60K: 5; RORA act: 12; SF1 activator: -12

Results for Cc1cc(C(=O)Nc2ccccc2C(F)(F)F)no1 ?
HEK293 NFkB inh: 3; Jurkat tox 60K: -3; RORA act: -5; SF1 activator: -7

Results for CC(C)c1ccc(NC(=O)c2cccnc2)cc1 ?
HEK293 NFkB inh: -24; Jurkat tox 60K: 1; RORA act: 69*; SF1 activator: 34

What do the screens show for `O=C(Nc1ccc2nc3n(c(=O)c2c1)CCCCC3)c1ccccn1`?
HEK293 NFkB inh: -34; Jurkat tox 60K: -1; RORA act: 54*; SF1 activator: 28

How did COc1cc2c(cc1OC)CN(C(=O)c1cc3ccccc3oc1=O)CC2 do in these assays?
HEK293 NFkB inh: 15; Jurkat tox 60K: 60*; RORA act: 10; SF1 activator: 22

Results for Cc1cc(C)c(C)c(OCc2nc(-c3cccnc3)no2)c1 ?
HEK293 NFkB inh: -2; Jurkat tox 60K: 12; RORA act: 5; SF1 activator: -5

How did CCOC(=O)c1c(C)nc(-c2ccccc2)nc1N do in these assays?
HEK293 NFkB inh: -21; Jurkat tox 60K: 2; RORA act: 51*; SF1 activator: 58*

Results for COc1ccccc1N1CCN(C(=O)C2c3ccccc3Oc3ccccc32)CC1 ?
HEK293 NFkB inh: 20; Jurkat tox 60K: 70*; RORA act: -18; SF1 activator: 7

How did CCOc1ccc2ccccc2c1C(=O)N1CCN(c2ccccc2)CC1 do in these assays?
HEK293 NFkB inh: 18; Jurkat tox 60K: 85*; RORA act: 22; SF1 activator: 30

Results for Cc1cc(-n2c(C)cc(C(=O)CSc3ccc4c(c3)OCCO4)c2C)no1 ?
HEK293 NFkB inh: 19; Jurkat tox 60K: 1; RORA act: -9; SF1 activator: 2

Results for Cc1cc(C)nc(N2CCCC(C(=O)NCCC3=CCCCC3)C2)n1 (stereo unspecified) ?
HEK293 NFkB inh: 10; Jurkat tox 60K: -6; RORA act: -2; SF1 activator: -1

What do the screens show for `COCc1cc(=O)n2[nH]c(-c3cccc(Br)c3)cc2n1`?
HEK293 NFkB inh: -23; Jurkat tox 60K: -6; RORA act: 53*; SF1 activator: 48

How did CC(C)Oc1ccc(C(=O)Nc2ccc(N(C)C)cc2)cc1 do in these assays?
HEK293 NFkB inh: 9; Jurkat tox 60K: 5; RORA act: 2; SF1 activator: 21

What do the screens show for `COc1ccc(OC)c(NC(=O)CN(c2ccc(C)cc2)S(=O)(=O)c2c(C)noc2C)c1`?
HEK293 NFkB inh: 5; Jurkat tox 60K: 1; RORA act: 14; SF1 activator: 8

How did COc1ccc(OC)c(C2CC(=O)c3c([nH]c(C(=O)OCC4CCCO4)c3C)C2)c1 (stereo unspecified) do in these assays?
HEK293 NFkB inh: -4; Jurkat tox 60K: 4; RORA act: 25; SF1 activator: 36

How did O=C(Nc1ccccc1F)c1ccc(S(=O)(=O)NCC2CCCO2)cc1 (stereo unspecified) do in these assays?
HEK293 NFkB inh: 14; Jurkat tox 60K: 4; RORA act: -11; SF1 activator: -15

How did COCCOC(=O)c1[nH]c2c(c1C)C(=O)CC(c1cc(OC)ccc1OC)C2 (stereo unspecified) do in these assays?
HEK293 NFkB inh: 18; Jurkat tox 60K: 65*; RORA act: 75*; SF1 activator: 7

How did COc1cccc(OC)c1C(=O)N1CCN(Cc2ccccc2C)CC1 do in these assays?
HEK293 NFkB inh: 9; Jurkat tox 60K: 4; RORA act: 4; SF1 activator: -22

Results for CCCC(=O)Nc1ccc(NC(=O)Cc2ccccc2)cn1 ?
HEK293 NFkB inh: 10; RORA act: 6; SF1 activator: 13

How did CC(=O)c1cccc(NC(=O)c2cc3nc(C)cc(C)n3n2)c1 do in these assays?
HEK293 NFkB inh: -17; Jurkat tox 60K: 13; RORA act: 6; SF1 activator: 37

What do the screens show for `O=C(Nc1ccc(-c2cn3ccsc3n2)cc1)C1COc2ccccc2O1` (stereo unspecified)?
HEK293 NFkB inh: -11; Jurkat tox 60K: -6; RORA act: 17; SF1 activator: 57*

Results for COC(=O)c1ccc(N2C(=O)CC(SCCN)C2=O)cc1 (stereo unspecified) ?
HEK293 NFkB inh: -2; Jurkat tox 60K: 0; RORA act: 51*; SF1 activator: 42

What do the screens show for `O=C(Nc1ccc2nn(-c3ccccc3)nc2c1)c1cccnc1`?
HEK293 NFkB inh: 2; Jurkat tox 60K: 7; RORA act: 46; SF1 activator: 61*
